Assay results taken from ChEMBL document CHEMBL3861972, “Actinomadurol, an Antibacterial Norditerpenoid from a Rare Actinomycete, Actinomadura sp. KC 191” (J Nat Prod, 2016).
≈ marks a conversion by molar mass, not a printed value.

Experiments:
Staphylococcus aureus = assay: Antibacterial activity against Staphylococcus aureus ATCC 6538p after 24 hrs by serial two fold dilution method; type: functional
Summary of the method: (§1)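 Broth microdilution MIC. Bacteria grown overnight in LB broth at 37 °C, harvested by centrifugation and washed twice in sterile distilled water. Compound DMSO stocks were diluted in Standard method broth to give serial 2-fold dilutions from 100 to […] μg/mL. About 10^5 cfu/mL of test bacteria were added per well, and plates were incubated 24 h at 37 °C.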

Bacillus spizizenii = assay: Antibacterial activity against Bacillus subtilis ATCC 6633 after 24 hrs by serial two fold dilution method; type: functional; conditions: ATCC 6633, 24 h; summary of the method: as §1
Kocuria rhizophila = assay: Antibacterial activity against Kocuria rhizophila NBRC 12708 after 24 hrs by serial two fold dilution method; type: functional; conditions: NBRC 12708, 24 h; summary of the method: as §1
Proteus hauseri = assay: Antibacterial activity against Proteus hauseri NBRC 3851 after 24 hrs by serial two fold dilution method; type: functional; conditions: NBRC 3851, 24 h; summary of the method: as §1
[1] = Antibacterial activity against Salmonella enterica ATCC 14028 after 24 hrs by serial two fold dilution method; type: functional; conditions: ATCC 14028, 24 h; summary of the method: as §1
Escherichia coli = assay: Antibacterial activity against Escherichia coli ATCC 25922 after 24 hrs by serial two fold dilution method; type: functional; conditions: ATCC 25922, 24 h; summary of the method: as §1
Aspergillus fumigatus = assay: Antifungal activity against Aspergillus fumigatus; type: functional
[2] = Antifungal activity against Trichophyton rubrum; type: functional
[3] = Antifungal activity against Trichophyton mentagrophytes; type: functional
[4] = Growth inhibition of human A549 cells; type: functional, cell-based
[5] = Growth inhibition of human HCT116 cells; type: functional, cell-based; conditions: HCT-116
[6] = Growth inhibition of human SNU638 cells; type: functional, cell-based; conditions: SNU-638
[7] = Growth inhibition of human SKHEP1 cells; type: functional, cell-based; conditions: SK-HEP1
[8] = Growth inhibition of human MDA-MB-231 cells; type: functional, cell-based
[9] = Growth inhibition of human K562 cells; type: functional, cell-based
Candida albicans = assay: Antifungal activity against Candida albicans; type: functional

Row | MIC (Staphylococcus aureus) | MIC (Bacillus spizizenii) | MIC (Kocuria rhizophila) | MIC (Proteus hauseri) | MIC [1] | MIC (Escherichia coli) | MIC (Aspergillus fumigatus) | MIC [2] | MIC [3] | MIC (Candida albicans) | SMILES | IC50 [4] | IC50 [5] | IC50 [6] | IC50 [7] | IC50 [8] | IC50 [9]
1 | > 100 µg/mL | > 100 µg/mL | > 100 µg/mL | > 100 µg/mL | > 100 µg/mL | > 100 µg/mL | > 100 µg/mL | > 100 µg/mL | > 100 µg/mL | > 100 µg/mL | C=C[C@]1(C)CCC2=C(C1)C(=O)C[C@H]1C(CO)=CC(=O)[C@@H](O)[C@]21C | > 100 µg/mL | > 100 µg/mL | > 100 µg/mL | > 100 µg/mL | > 100 µg/mL | > 100 µg/mL
2 | 0.78 µg/mL (≈ 2.45 µM) | 1.56 µg/mL (≈ 4.9 µM) | 0.39 µg/mL (≈ 1.22 µM) | 0.78 µg/mL (≈ 2.45 µM) | 3.12 µg/mL (≈ 9.8 µM) | > 100 µg/mL | > 100 µg/mL | > 100 µg/mL | > 100 µg/mL | > 100 µg/mL | C=C[C@]1(C)CCC2=C(C1)[C@H](O)C[C@H]1C(CO)=CC(=O)[C@@H](O)[C@]21C | > 100 µg/mL | > 100 µg/mL | > 100 µg/mL | > 100 µg/mL | > 100 µg/mL | > 100 µg/mL

Row | SMILES | MIC (Staphylococcus aureus) | MIC (Bacillus spizizenii) | MIC (Kocuria rhizophila) | MIC (Proteus hauseri) | MIC [1] | MIC (Escherichia coli) | MIC (Aspergillus fumigatus) | MIC [2] | MIC [3] | MIC (Candida albicans) | IC50 [4] | IC50 [5] | IC50 [6] | IC50 [7] | IC50 [8] | IC50 [9]
3 | CC1(C)S[C@@H]2[C@H](NC(=O)[C@H](N)c3ccccc3)C(=O)N2[C@H]1C(=O)O [AMPICILLIN] | 3.12 µg/mL (≈ 8.93 µM) | 1.56 µg/mL (≈ 4.46 µM) | 0.79 µg/mL (≈ 2.26 µM) | 1.56 µg/mL (≈ 4.46 µM) | 3.12 µg/mL (≈ 8.93 µM) | 6.25 µg/mL (≈ 17.9 µM) | – | – | – | – | – | – | – | – | – | –
